Activity and inhibition data for one compound are collected here from ChEMBL document CHEMBL4350961, “Discovery of Pyrrolo[3,2- d]pyrimidin-4-one Derivatives as a New Class of Potent and Cell-Active Inhibitors of P300/CBP-Associated Factor Bromodomain” (J Med Chem, 2019).

Activity calls are given as the source filed them. No cut-off for these calls is given here.

In assay [1] the target is Bromodomain-containing protein 2 (Homo sapiens) (UniProt P25440). In words: Binding affinity to human partial length BRD2 bromodomain 1 long isoform (K71 to N194 residues) expressed in bacterial expression system at 1 uM by BROMOscan assay. A digest of the protocol:
(§1)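 BROMOscan bromodomain cross-screen run by an outside service, compound at 1 µM against 32 recombinant bromodomains. Binding given as percent of control.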

For assay [2], the target named is Chromatin remodeling regulator CECR2 (Homo sapiens) (UniProt Q9BXF3). In words: Binding affinity to human partial length CECR2 (P423 to D543 residues) expressed in bacterial expression system at 1 uM by BROMOscan assay. A digest of the protocol: as §1
The target of assay [3] is Protein polybromo-1 (Homo sapiens) (UniProt Q86U86). In words: Binding affinity to human partial length PBRM1 bromodomain 5 (S645 to D766 residues) expressed in bacterial expression system at 1 uM by BROMOscan assay. A digest of the protocol:
as §1

The target of assay [4] is Bone morphogenetic protein receptor type-1B (Homo sapiens) (UniProt O00238). The experiment in a line: Inhibition of recombinant human ALK6 (148 to end residues) at 10 uM using casein as substrate measured after 40 mins in presence of [gamma33P]ATP by scintillation counting method.
Sequence of Bone morphogenetic protein receptor type-1B (Homo sapiens) (O00238 whole entry, the tested form may be a part): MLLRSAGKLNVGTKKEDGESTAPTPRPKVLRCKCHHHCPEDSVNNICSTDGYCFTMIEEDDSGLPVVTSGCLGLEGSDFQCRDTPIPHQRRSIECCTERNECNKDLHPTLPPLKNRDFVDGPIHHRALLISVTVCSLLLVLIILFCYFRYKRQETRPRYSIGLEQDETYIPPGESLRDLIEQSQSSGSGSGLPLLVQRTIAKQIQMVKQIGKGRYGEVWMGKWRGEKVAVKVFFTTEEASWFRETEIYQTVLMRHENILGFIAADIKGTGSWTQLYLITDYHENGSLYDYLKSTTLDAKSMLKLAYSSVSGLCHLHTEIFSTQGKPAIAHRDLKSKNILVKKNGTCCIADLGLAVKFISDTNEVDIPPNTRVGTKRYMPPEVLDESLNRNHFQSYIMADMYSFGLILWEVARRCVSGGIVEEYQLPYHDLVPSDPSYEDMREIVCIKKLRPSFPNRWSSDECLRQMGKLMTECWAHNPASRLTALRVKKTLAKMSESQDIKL
Assay [5] has as its target Bone morphogenetic protein receptor type-2 (Homo sapiens) (UniProt Q13873). In words: Inhibition of recombinant human BMPR2 (172 to 734 residues) at 10 uM using myelin basic protein as substrate measured after 120 mins in presence of [gamma33P]ATP by scintillation counting method.
Assay [6] concerns the target Calcium/calmodulin-dependent protein kinase type IV (Homo sapiens) (UniProt Q16566). In words: Inhibition of recombinant full-length human CaMK4 at 10 uM using calmodulin as substrate measured after 40 mins in presence of [gamma33P]ATP by scintillation counting method.
Assay [7] concerns Serine/threonine-protein kinase Chk2 (Homo sapiens), O96017 [I157T]. In words: Inhibition of recombinant human CHK2 I157T mutant (5 to end residues) at 10 uM using KKKVSRSGLYRSPSMPENLNRPR as substrate measured after 40 mins in presence of [gamma33P]ATP by scintillation counting method.
Sequence of Serine/threonine-protein kinase Chk2 (Homo sapiens), O96017 [I157T] (O96017 whole entry I157T): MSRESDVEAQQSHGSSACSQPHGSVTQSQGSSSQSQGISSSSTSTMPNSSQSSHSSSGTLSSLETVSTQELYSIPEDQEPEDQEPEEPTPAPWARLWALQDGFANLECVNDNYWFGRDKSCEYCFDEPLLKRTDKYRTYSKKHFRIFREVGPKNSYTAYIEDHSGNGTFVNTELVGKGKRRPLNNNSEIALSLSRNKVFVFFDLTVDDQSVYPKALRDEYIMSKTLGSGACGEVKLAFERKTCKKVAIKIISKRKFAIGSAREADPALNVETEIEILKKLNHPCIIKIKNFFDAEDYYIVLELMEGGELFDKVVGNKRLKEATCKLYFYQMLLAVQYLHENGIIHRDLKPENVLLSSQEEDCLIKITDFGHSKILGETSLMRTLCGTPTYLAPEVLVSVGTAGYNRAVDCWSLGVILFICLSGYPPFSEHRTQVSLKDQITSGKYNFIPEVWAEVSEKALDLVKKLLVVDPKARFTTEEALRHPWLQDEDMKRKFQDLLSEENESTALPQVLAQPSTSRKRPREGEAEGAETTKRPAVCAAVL
For assay [8], the target named is Ephrin type-A receptor 3 (Homo sapiens) (UniProt P29320). In words: Inhibition of recombinant human EphA3 (578 to end residues) at 10 uM using poly(Glu, Tyr) 4:1 as substrate measured after 40 mins in presence of [gamma33P]ATP by scintillation counting method.
Assay [9] deals with Inhibitor of nuclear factor kappa-B kinase subunit epsilon (Homo sapiens) (UniProt Q14164). In words: Inhibition of recombinant full-length human IKKepsilon at 10 uM using casein as substrate measured after 40 mins in presence of [gamma33P]ATP by scintillation counting method.
Sequence of Inhibitor of nuclear factor kappa-B kinase subunit epsilon (Homo sapiens) (Q14164 whole entry): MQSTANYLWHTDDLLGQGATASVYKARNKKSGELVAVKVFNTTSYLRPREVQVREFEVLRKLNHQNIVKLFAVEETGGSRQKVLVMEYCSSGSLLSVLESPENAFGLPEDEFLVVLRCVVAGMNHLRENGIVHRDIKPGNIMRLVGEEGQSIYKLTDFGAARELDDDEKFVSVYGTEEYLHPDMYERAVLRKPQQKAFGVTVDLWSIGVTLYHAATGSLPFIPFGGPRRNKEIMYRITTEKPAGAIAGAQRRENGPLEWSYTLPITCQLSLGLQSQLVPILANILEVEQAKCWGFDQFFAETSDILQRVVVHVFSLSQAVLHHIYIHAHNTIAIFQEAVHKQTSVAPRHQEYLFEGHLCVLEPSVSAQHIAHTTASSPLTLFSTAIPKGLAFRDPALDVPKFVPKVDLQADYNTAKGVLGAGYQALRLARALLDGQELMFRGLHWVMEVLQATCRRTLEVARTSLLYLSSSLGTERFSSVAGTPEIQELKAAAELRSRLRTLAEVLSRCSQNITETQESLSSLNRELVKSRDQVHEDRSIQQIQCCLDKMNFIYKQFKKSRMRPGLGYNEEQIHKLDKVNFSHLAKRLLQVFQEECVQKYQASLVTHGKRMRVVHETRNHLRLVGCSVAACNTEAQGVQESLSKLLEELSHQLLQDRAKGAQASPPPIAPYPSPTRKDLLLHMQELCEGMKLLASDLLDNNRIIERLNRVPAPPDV
Assay [10] has as its target Mitogen-activated protein kinase 10 (Homo sapiens) (UniProt P53779). In words: Inhibition of recombinant full-length human JNK3 at 10 uM using peptide substrate measured after 40 mins in presence of [gamma33P]ATP by scintillation counting method.
Assay [11] has as its target MAP kinase-activated protein kinase 3 (Homo sapiens) (UniProt Q16644). The experiment in a line: Inhibition of recombinant human MAPKAPK3 (2 to end residues) at 10 uM using KKLNRTLSVA as substrate measured after 40 mins in presence of [gamma33P]ATP by scintillation counting method.
The target of assay [12] is Dual specificity mitogen-activated protein kinase kinase 2 (Homo sapiens) (UniProt P36507). In words: Inhibition of recombinant full-length human MEK2 at 10 uM using MBP as substrate measured after 40 mins in presence of [gamma33P]ATP by scintillation counting method.
Sequence of Dual specificity mitogen-activated protein kinase kinase 2 (Homo sapiens) (P36507 whole entry): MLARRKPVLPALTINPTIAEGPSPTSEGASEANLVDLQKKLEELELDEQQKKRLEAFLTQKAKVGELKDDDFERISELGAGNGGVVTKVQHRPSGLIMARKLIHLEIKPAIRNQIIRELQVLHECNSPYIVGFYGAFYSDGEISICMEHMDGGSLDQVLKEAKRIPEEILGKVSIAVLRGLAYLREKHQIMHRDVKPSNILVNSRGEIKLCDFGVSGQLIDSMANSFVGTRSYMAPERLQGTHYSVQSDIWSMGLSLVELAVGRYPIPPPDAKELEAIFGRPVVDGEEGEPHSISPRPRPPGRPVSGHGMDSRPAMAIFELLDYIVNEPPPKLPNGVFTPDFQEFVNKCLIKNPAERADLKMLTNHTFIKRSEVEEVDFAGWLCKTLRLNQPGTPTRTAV
The test system of assay [13] is Hepatocyte growth factor receptor (Homo sapiens), P08581 [M1250T]. In words: Inhibition of recombinant human MET A1209G/V1290L/M1268T mutant (974 to end residues) at 10 uM using KKKGQEEEYVFIE as substrate measured after 40 mins in presence of [gamma33P]ATP by scintillation counting method.
The test system of assay [14] is Hepatocyte growth factor receptor (Homo sapiens), P08581 [Y1230C]. In words: Inhibition of recombinant human MET A1209G/V1290L/Y1248C mutant (974 to end residues) at 10 uM using KKKGQEEEYVFIE as substrate measured after 40 mins in presence of [gamma33P]ATP by scintillation counting method.
The target of assay [15] is Serine/threonine-protein kinase 4 (Homo sapiens) (UniProt Q13043). In words: Inhibition of recombinant full-length human MST1 at 10 uM using KKSRGDYMTMQIG as substrate measured after 40 mins in presence of [gamma33P]ATP by scintillation counting method.
Sequence of Serine/threonine-protein kinase 4 (Homo sapiens) (Q13043 whole entry): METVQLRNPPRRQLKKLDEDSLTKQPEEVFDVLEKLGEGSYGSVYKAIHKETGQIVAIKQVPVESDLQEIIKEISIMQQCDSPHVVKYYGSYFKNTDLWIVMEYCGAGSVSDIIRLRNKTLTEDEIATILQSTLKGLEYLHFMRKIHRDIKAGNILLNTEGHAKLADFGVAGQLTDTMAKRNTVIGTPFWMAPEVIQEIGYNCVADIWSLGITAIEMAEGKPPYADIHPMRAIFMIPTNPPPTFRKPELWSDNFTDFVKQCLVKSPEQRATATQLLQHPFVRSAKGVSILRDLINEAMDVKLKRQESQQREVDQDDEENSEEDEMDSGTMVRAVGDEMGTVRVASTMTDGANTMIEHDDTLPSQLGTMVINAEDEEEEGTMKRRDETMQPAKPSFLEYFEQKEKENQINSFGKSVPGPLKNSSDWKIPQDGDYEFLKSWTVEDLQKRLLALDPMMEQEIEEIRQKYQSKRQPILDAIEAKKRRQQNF
Assay [16] has as its target Serine/threonine-protein kinase Nek6 (Homo sapiens) (UniProt Q9HC98). In words: Inhibition of recombinant human NEK6 (2 to end residues) at 10 uM using FLAKSFGSPNRAYKK as substrate measured after 40 mins in presence of [gamma33P]ATP by scintillation counting method.
Assay [17] concerns the target Mitogen-activated protein kinase 14 (Homo sapiens) (UniProt Q16539). In words: Inhibition of recombinant full-length human SAPK2a at 10 uM using myelin basic protein as substrate measured after 40 mins in presence of [gamma33P]ATP by scintillation counting method.
Assay [18] deals with TGF-beta receptor type-1 (Homo sapiens), P36897 [T204D]. The experiment in a line: Inhibition of human TGFBR1 T204D mutant (200 to end residues) using casein as substrate measured after 40 mins in presence of [gamma33P]ATP by scintillation counting method.
For assay [19], the target named is TGF-beta receptor type-2 (Homo sapiens) (UniProt P37173). In words: Inhibition of human TGFBR2 (188 to end residues) using myelin basic protein as substrate measured after 120 mins in presence of [gamma33P]ATP by scintillation counting method.
Sequence of TGF-beta receptor type-2 (Homo sapiens) (P37173 whole entry): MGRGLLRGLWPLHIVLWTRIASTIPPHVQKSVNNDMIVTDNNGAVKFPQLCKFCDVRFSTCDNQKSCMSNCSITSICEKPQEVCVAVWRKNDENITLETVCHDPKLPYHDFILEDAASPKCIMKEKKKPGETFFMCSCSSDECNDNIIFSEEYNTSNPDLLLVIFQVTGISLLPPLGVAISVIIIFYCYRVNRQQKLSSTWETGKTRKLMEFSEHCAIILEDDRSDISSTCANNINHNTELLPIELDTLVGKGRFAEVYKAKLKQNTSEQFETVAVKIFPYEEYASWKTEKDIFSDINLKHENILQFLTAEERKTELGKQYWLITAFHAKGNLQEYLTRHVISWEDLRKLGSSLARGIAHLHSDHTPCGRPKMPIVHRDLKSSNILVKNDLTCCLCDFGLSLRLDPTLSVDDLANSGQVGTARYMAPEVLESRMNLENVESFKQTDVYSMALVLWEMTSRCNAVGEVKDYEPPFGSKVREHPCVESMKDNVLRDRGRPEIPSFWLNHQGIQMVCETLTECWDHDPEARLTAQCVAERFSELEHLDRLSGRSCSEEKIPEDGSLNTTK
For assay [20], the target named is Non-receptor tyrosine-protein kinase TYK2 (Homo sapiens) (UniProt P29597). The experiment in a line: Inhibition of human TYK2 (875 to end residues) using GGMEDIYFEFMGGKKK as substrate measured after 40 mins in presence of [gamma33P]ATP by scintillation counting method.
Sequence of Non-receptor tyrosine-protein kinase TYK2 (Homo sapiens) (P29597 whole entry): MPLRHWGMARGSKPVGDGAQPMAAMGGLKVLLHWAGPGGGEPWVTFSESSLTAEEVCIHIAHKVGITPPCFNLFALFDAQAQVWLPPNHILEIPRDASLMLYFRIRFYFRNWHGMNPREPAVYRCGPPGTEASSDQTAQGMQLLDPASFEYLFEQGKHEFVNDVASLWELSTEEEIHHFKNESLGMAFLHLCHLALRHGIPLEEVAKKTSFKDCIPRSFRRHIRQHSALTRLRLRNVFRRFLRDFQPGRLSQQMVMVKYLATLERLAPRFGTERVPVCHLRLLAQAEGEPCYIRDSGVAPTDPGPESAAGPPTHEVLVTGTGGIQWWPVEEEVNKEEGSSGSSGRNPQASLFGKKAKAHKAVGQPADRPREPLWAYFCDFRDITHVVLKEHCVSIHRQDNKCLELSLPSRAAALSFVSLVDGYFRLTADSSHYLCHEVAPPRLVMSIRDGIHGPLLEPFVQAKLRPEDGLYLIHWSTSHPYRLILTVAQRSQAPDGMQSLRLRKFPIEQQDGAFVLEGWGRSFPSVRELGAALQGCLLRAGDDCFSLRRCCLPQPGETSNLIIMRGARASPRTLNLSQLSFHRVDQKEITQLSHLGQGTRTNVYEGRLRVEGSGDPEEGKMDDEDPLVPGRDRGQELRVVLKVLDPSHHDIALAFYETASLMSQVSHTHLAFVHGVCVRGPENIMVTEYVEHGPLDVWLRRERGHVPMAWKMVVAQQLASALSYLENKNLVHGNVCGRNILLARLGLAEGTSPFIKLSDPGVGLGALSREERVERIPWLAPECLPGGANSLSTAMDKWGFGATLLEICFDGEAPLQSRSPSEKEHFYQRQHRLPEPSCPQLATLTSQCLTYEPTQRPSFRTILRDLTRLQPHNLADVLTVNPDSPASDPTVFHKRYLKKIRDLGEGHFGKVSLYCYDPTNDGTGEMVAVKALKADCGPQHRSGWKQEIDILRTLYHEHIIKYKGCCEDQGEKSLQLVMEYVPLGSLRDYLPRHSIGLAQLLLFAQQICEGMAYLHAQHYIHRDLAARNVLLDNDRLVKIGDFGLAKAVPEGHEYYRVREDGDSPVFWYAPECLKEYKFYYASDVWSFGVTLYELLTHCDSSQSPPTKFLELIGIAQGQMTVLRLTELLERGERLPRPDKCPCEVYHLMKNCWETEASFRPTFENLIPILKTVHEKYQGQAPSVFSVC
In assay [21] the target is Tyrosine-protein kinase ZAP-70 (Homo sapiens) (UniProt P43403). In words: Inhibition of recombinant full-length human ZAP70 at 10 uM using poly(Glu, Tyr) 4:1 as substrate measured after 40 mins in presence of [gamma33P]ATP by scintillation counting method.
Sequence of Tyrosine-protein kinase ZAP-70 (Homo sapiens) (P43403 whole entry): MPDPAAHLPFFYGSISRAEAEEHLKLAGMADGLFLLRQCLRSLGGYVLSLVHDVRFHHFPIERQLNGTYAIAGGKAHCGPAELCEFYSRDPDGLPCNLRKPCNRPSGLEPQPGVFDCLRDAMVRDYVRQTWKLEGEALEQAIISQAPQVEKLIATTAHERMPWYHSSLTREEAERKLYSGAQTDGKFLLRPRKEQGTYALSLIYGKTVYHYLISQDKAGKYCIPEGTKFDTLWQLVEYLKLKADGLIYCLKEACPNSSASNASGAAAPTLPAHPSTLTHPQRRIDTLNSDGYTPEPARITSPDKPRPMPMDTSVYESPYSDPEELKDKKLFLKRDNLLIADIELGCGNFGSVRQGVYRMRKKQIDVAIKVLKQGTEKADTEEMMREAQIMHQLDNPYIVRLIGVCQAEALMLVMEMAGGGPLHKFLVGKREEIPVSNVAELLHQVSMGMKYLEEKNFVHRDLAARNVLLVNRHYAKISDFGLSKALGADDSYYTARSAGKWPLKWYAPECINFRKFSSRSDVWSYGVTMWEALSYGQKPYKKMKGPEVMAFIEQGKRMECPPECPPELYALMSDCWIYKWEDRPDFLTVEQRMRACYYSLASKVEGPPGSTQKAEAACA
For assay [22], the species on record is Mus musculus. In words: Inhibition of recombinant full-length mouse PI3K p110alpha/p85alpha at 10 uM using phosphatidylinositol-4, 5-bisphosphate as substrate measured after 40 mins by HTRF assay. For orientation: In TR-FRET formats the signal depends on donor and acceptor labels being close together.
For assay [23], the species on record is Mus musculus. In words: Inhibition of recombinant full-length mouse PI3K p110alpha/p85alpha H1047R mutant at 10 uM using phosphatidylinositol-4, 5-bisphosphate as substrate measured after 40 mins by HTRF assay.
The target of assay [24] is Serine/threonine-protein kinase 33 (Homo sapiens) (UniProt Q9BYT3). The experiment in a line: Inhibition of recombinant full-length human STK33 at 10 uM using myelin basic protein as substrate measured after 40 mins in presence of [gamma33P]ATP by scintillation counting method.

Regarding `CN1C[C@H](Nc2nc3cc[nH]c3c(=O)n2C)C[C@H](c2ccc3c(c2)OCCO3)C1`, the result in [1] and in assay [3] was inactive. In assay [2], the result was Active. Also, the inhibition entry in assay [4], in [5], in assay [6], in assay [7], in assay [8] and in assay [9] was “inactive” in each case. For the same compound, the inhibition result in [10], in assay [11], in [12], in [13], in assay [14] and in assay [15] was “inactive” in each case. Also, the inhibition entry in assay [16], in assay [17], in [18], in [19], in assay [20] and in assay [21] was “inactive” each time. Further, the inhibition result in [22], in [23] and in assay [24] was “inactive” in each case.
